# Reference: ChEMBL document CHEMBL4715791, “Enhancing Therapeutic Efficacy of Cisplatin by Blocking DNA Damage Repair” (ACS Med Chem Lett, 2016)
# Active and inactive are the calls of the source. No cut-off for these calls is given here.
# Legend:
# [1] = system: HeLa; test: Inhibition of PP2A in human HeLa cells assessed as increase in phosphorylated Akt expression level at 2.5 uM measured after 24 hrs in presence of cisplatin by Hoechst staining based immunofluorescence assay; assay type: cell-based
# [2] = system: HeLa; test: Effect on total Akt expression in human HeLa cells at 2.5 uM measured after 24 hrs by Hoechst staining based immunofluorescence assay; assay type: functional, cell-based
# [3] = system: HeLa; test: Inhibition of PP2A in human HeLa cells assessed as increase in phosphorylated Akt expression level at 2.5 uM measured after 24 hrs by Hoechst staining based immunofluorescence assay; assay type: cell-based
# [4] = system: HeLa; test: Anticancer activity against human HeLa cells assessed as reduction in cell viability measured after 24 to 72 hrs by MTT assay; assay type: functional, cell-based; settings: dose 1-100 µM, time 24-72 hrs
# Outline: (§1)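 MTT viability assay in HeLa and A549 cells, with concentration- and time-dependent exposures.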
# [5] = system: HeLa; test: Effect on total ERK level in human HeLa cells at 2.5 uM measured after 24 hrs in presence of cisplatin by Hoechst staining based immunofluorescence assay; assay type: functional, cell-based
# [6] = system: HeLa; test: Synergistic anticancer activity against human HeLa cells assessed as combination index at cisplatin to compound ratio of 1:1 measured after 24 to 72 hrs by MTT based Chou-Talalay method; assay type: functional; settings: time 24-72 hrs
# Outline: (§2)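 Cisplatin and compound given together at fixed molar ratios. Viability read by MTT. Combination index computed at 50% inhibition (CI50); below 1 = synergism, 1 = additivity, above 1 = antagonism. Tested at 24, 48 and 72 h incubation.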
# [7] = system: HeLa; test: Inhibition of PP2A in human HeLa cells assessed as increase in phosphorylated AKT expression level at 2.5 uM measured after 24 hrs by Western blot analysis; assay type: cell-based
# Outline: (§3)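 HeLa cells exposed 24 h to cisplatin, compound or the combination. P-Akt and P-ERK read by Western blot.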
# [8] = system: HeLa; test: Effect on tubulin expression in human HeLa cells at 2.5 uM measured after 24 hrs by Hoechst staining based immunofluorescence assay; assay type: functional, cell-based
# [9] = system: A549; test: Induction of cell cycle arrest in human A549 cells assessed as accumulation at S phase at 32.7 uM measured after 24 hrs by propidium iodide/RNase staining based flow cytometry (reference value: 27.5 %); assay type: functional
# [10] = system: HeLa; test: Induction of apoptosis in human HeLa cells assessed as late apoptotic cells at 6.8 uM measured after 24 hrs by annexinV-FITC/propidium iodide staining based flow cytometry relative to control; assay type: functional
# [11] = system: HeLa; test: Induction of apoptosis in human HeLa cells assessed as early apoptotic cells at 6.8 uM measured after 24 hrs by annexinV-FITC/propidium iodide staining based flow cytometry relative to control; assay type: functional
# [12] = system: HeLa; test: Potentiation of cisplatin-induced apoptosis in human HeLa cells assessed as early apoptotic cells at 6.8 uM measured after 24 hrs in presence of cisplatin by annexinV-FITC/propidium iodide staining based flow cytometry (reference value: 4.8%); assay type: functional
# [13] = system: HeLa; test: Effect on tubulin expression in human HeLa cells at 2.5 uM measured after 24 hrs in presence of cisplatin by DAPI staining based immunofluorescence assay
# [14] = system: HeLa; test: Potentiation of cisplatin-induced cell cycle arrest in human HeLa cells assessed as accumulation at G2/M phase at 6.8 uM measured after 24 hrs in presence of cisplatin by propidium iodide/RNase staining based flow cytometry (reference value: 11.69 %); assay type: functional
# [15] = system: HeLa; test: Anticancer activity against human HeLa cells assessed as reduction in cell viability at 1 to 100 uM by MTT assay; assay type: functional, cell-based; settings: dose 1-100 µM, time 24-72 hrs, TDE = time-dependent effect
# [16] = system: HeLa; test: Inhibition of PP2A in human HeLa cells assessed as enzyme activity at 10 uM measured after 3 hrs in presence of cisplatin by malachite green phosphatase assay relative to control; assay type: cell-based; design: scale not given: the % may be the effect or the level left
# Outline: (§4)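 PP2A activity measured in HeLa cells after 3 h exposure to compound, alone or combined with cisplatin. Activity expressed as % of untreated control.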
# [17] = system: A549; test: Induction of cell cycle arrest in human A549 cells assessed as accumulation at G2/M phase at 32.7 uM measured after 24 hrs by propidium iodide/RNase staining based flow cytometry (reference value: 11.7 %); assay type: functional
# [18] = system: HeLa; test: Antagonistic anticancer activity against human HeLa cells assessed as combination index at cisplatin to compound ratio of 1:2 measured after 48 to 72 hrs by MTT based Chou-Talalay method; assay type: functional; settings: time 48-72 hrs; outline: as §2
# [19] = system: A549; test: Anticancer activity against human A549 cells assessed as reduction in cell viability measured after 24 to 72 hrs by MTT assay; assay type: functional, cell-based; settings: time 24-72 hrs; outline: as §1
# [20] = system: HeLa; test: Induction of cell cycle arrest in human HeLa cells assessed as accumulation at S phase at 6.8 uM measured after 24 hrs by propidium iodide/RNase staining based flow cytometry (reference value: 27.21 %); assay type: functional
# [21] = Potentiation of cisplatin-induced antitumor activity against mouse U14 cells implanted in Kunming mouse assessed as tumor volume at 1.5 mg/kg, ip administered on day 2, 5, 8 cotreated with cisplatin at 5 mg/kg, ip on day 1, 4, 7 and measured at day 10 by caliper method (reference value: 178 +/- 33 mm3); assay type: functional; settings: time 10 day
# Outline: (§5)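 KM mice bearing subcutaneous U14 mouse cervical cancer xenografts. Groups received saline, cisplatin 5 mg/kg, compound 1.5 mg/kg, or both (1:1 molar ratio). Relative tumor volume followed over about 2 weeks.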
# [22] = system: HeLa; test: Effect on total ERK level in human HeLa cells at 2.5 uM measured after 24 hrs by Hoechst staining based immunofluorescence assay; assay type: functional, cell-based
# [23] = system: HeLa; test: Inhibition of PP2A in human HeLa cells assessed as increase in phosphorylated ERK expression level at 2.5 uM measured after 24 hrs by Hoechst staining based immunofluorescence assay; assay type: cell-based
# [24] = system: HeLa; test: Synergistic anticancer activity against human HeLa cells assessed as combination index at cisplatin to compound ratio of 1:0.5 measured after 24 hrs by MTT based Chou-Talalay method; assay type: functional; outline: as §2
# [25] = system: A549; test: Potentiation of cisplatin-induced cell cycle arrest in human A549 cells assessed as accumulation at G1 phase at 32.7 uM measured after 24 hrs in presence of cisplatin by propidium iodide/RNase staining based flow cytometry (reference value: 42.35%); assay type: functional
# [26] = system: A549; test: Synergistic anticancer activity against human A549 cells assessed as combination index at cisplatin:compound ratio of 1:0.5 to 1:3 measured after 24 hrs in presence of cisplatin by MTT based Chou-Talalay method; assay type: functional; outline: as §2
# [27] = system: HeLa; test: Induction of cell cycle arrest in human HeLa cells assessed as accumulation at G1 phase at 6.8 uM measured after 24 hrs by propidium iodide/RNase staining based flow cytometry (reference value: 62.27 %); assay type: functional
# [28] = system: HeLa; test: Induction of cell cycle arrest in human HeLa cells assessed as accumulation at G2/M phase at 6.8 uM measured after 24 hrs by propidium iodide/RNase staining based flow cytometry (reference value: 10.52 %); assay type: functional
# [29] = system: HeLa; test: Inhibition of PP2A in human HeLa cells assessed as increase in phosphorylated ERK expression level at 2.5 uM measured after 24 hrs in presence of cisplatin by Hoechst staining based immunofluorescence assay; assay type: cell-based
# [30] = system: HeLa; test: Potentiation of cisplatin-induced apoptosis in human HeLa cells assessed as late apoptotic cells at 6.8 uM measured after 24 hrs in presence of cisplatin by annexinV-FITC/propidium iodide staining based flow cytometry (reference value: 54%); assay type: functional
# [31] = system: HeLa; test: Potentiation of cisplatin-induced cell cycle arrest in human HeLa cells assessed as accumulation at S phase at 6.8 uM measured after 24 hrs in presence of cisplatin by propidium iodide/RNase staining based flow cytometry (reference value: 27.18 %); assay type: functional
# [32] = system: A549; test: Potentiation of cisplatin-induced cell cycle arrest in human A549 cells assessed as accumulation at S phase at 32.7 uM measured after 24 hrs in presence of cisplatin by propidium iodide/RNase staining based flow cytometry (reference value: 21.52 %); assay type: functional
# [33] = system: HeLa; test: Potentiation of cisplatin-induced cell cycle arrest in human HeLa cells assessed as accumulation at G1 phase at 6.8 uM measured after 24 hrs in presence of cisplatin by propidium iodide/RNase staining based flow cytometry (reference value: 61.13 %); assay type: functional
# [34] = system: HeLa; test: Antagonistic anticancer activity against human HeLa cells assessed as combination index at cisplatin to compound ratio of 1:0.3 measured after 48 to 72 hrs by MTT based Chou-Talalay method; assay type: functional; settings: time 48-72 hrs; outline: as §2
# [35] = system: HeLa; test: Inhibition of PP2A in human HeLa cells assessed as enzyme activity at 10 uM measured after 3 hrs by malachite green phosphatase assay relative to control; assay type: cell-based; design: scale not given: the % may be the effect or the level left; outline: as §4
# [36] = Toxicity in Kunming mouse implanted with mouse U14 cells assessed as change in body weight at 1.5 mg/kg, ip administered on day 2, 5, 8; assay type: organism-based; settings: in vivo, 72 h, time 3 day
# Outline: (§6)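 U14-xenografted KM mice given saline, cisplatin 5 mg/kg, compound 1.5 mg/kg or both. Body weight monitored as a measure of systemic toxicity.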
# [37] = system: HeLa; test: Effect on total Akt expression in human HeLa cells at 2.5 uM measured after 24 hrs in presence of cisplatin by Hoechst staining based immunofluorescence assay; assay type: functional, cell-based
# [38] = system: A549; test: Potentiation of cisplatin-induced apoptosis in human A549 cells at 32.7 uM measured after 24 hrs in presence of cisplatin by annexinV-FITC/propidium iodide staining based flow cytometry (reference value: 36.9%); assay type: functional
# [39] = system: A549; test: Induction of cell cycle arrest in human A549 cells assessed as accumulation at G1 phase at 32.7 uM measured after 24 hrs by propidium iodide/RNase staining based flow cytometry (reference value: 60.8 %); assay type: functional
# [40] = system: A549; test: Induction of apoptosis in human A549 cells at 32.7 uM measured after 24 hrs by annexinV-FITC/propidium iodide staining based flow cytometry relative to control; assay type: functional
# [41] = system: U14; test: Antitumor activity against mouse U14 cells implanted in Kunming mouse assessed as tumor growth inhibition at 1.5 mg/kg, ip administered on day 2, 5, 8 measured after 1 week by caliper method; assay type: functional, organism-based; settings: time 1.0 weeks; outline: as §5
# [42] = system: U14; test: Antitumor activity against mouse U14 cells implanted in Kunming mouse assessed as tumor growth inhibition at 1.5 mg/kg, ip administered on day 2, 5, 8 measured after 2 weeks by caliper method; assay type: functional, organism-based; outline: as §5
# [43] = Toxicity in Kunming mouse implanted with mouse U14 cells assessed as reduction in body weight at 1.5 mg/kg, ip administered on day 2, 5, 8 cotreated with cisplatin at 5 mg/kg, ip on day 1, 4, 7 and measured after 2 weeks; assay type: organism-based; settings: in vivo, 336 h; outline: as §6
# [44] = system: HeLa; test: Inhibition of PP2A in human HeLa cells assessed as increase in phosphorylated ERK expression level at 2.5 uM measured after 24 hrs by Western blot analysis; assay type: cell-based; outline: as §3
# [45] = Toxicity in Kunming mouse implanted with mouse U14 cells assessed as reduction in body weight at 1.5 mg/kg, ip administered on day 2, 5, 8 cotreated with cisplatin at 5 mg/kg, ip on day 1, 4, 7 and measured after 1 week; assay type: organism-based; settings: in vivo, 168 h, time 1 weeks; outline: as §6
# [46] = system: A549; test: Potentiation of cisplatin-induced cell cycle arrest in human A549 cells assessed as accumulation at G2/M phase at 32.7 uM measured after 24 hrs in presence of cisplatin by propidium iodide/RNase staining based flow cytometry (reference value: 36.13 %); assay type: functional
smiles,measurement,setting,value
CC(C)(C)OC(=O)N1CCN(C(=O)C2C3CCC(O3)C2C(=O)O)CC1 (stereo unspecified),inhibition,[1],Active
same,Activity,[2],inactive
same,inhibition,[3],Active
same,Activity,[4],Dose-dependent effect
same,Activity,[5],inactive
same,CI50,[6],<1
same,inhibition,[7],Active
same,Activity,[8],inactive
same,Activity,[9],36.61%
same,Activity,[10],21.8%
same,Activity,[11],5.4%
same,Activity,[12],6.4%
same,Activity,[13],inactive
same,Activity,[14],31.46%
same,Activity,[15],Tde
same,Activity,[16],86%
same,Activity,[17],11.32%
same,CI50,[18],>1
same,Activity,[19],Active
same,Activity,[20],34.21%
same,Activity,[21],97 mm3
same,Activity,[22],inactive
same,inhibition,[23],Active
same,CI50,[24],<1
same,Activity,[25],38.95%
same,CI50,[26],<1
same,Activity,[27],42.51%
same,Activity,[28],23.28%
same,inhibition,[29],Active
same,Activity,[30],64.1%
same,Activity,[31],27.87%
same,Activity,[32],45.71%
same,Activity,[33],40.67%
same,CI50,[34],>1
same,Activity,[35],78.5%
same,Activity,[36],Toxic
same,Activity,[37],inactive
same,Activity,[38],41.5%
same,Activity,[39],52.07%
same,Activity,[40],35.5%
same,growth inhibition (GI),[41],inactive
same,growth inhibition (GI),[42],Active
same,Activity,[43],Non-Toxic
same,inhibition,[44],Active
same,Activity,[45],Toxic
same,Activity,[46],15.34%
